HCV NS3 hel inh: inhibitors of Hepatitis C virus NS3 helicase; NS3 helicase DNA unwinding, Cy5 molecular beacon fluorescence; inhibition, % at 10.9 µM; hit rate 0.56% among 290,000; AID 1800;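 active = inhibition above the mean of all tested compounds plus 3 SD, set per campaign, cut at about 35% in these data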;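 also: 0% = DMSO wells and 100% = thioflavine S control wells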
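Assay system: hepatitis C virus NS3 helicase domain fragment enzyme. Also added: annealed dual-labelled DNA beacon duplex, ATP-started. Timing: 1 h reaction at 25 °C, ATP-initiated. Technique: Cy5 fluorescence at 0 and 60 min, beacon hairpin quenching. Evaluation: % inhibition of unwinding. Replication: one well per compound.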
M18AAP inhibitor: blocks P. falciparum M18 aspartyl aminopeptidase. inhibition, % at 7.35 µM. recombinant PfM18AAP, H-Glu-NHMec fluorogenic cleavage. hit rate 1.2% among 290,000;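 active = inhibition above the campaign mean inhibition over all tested compounds plus 3 SD, cut at about 28% in these data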;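 also: 0% = plate median of test compound wells and 100% = 2 mM ZnCl2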
CHOP inhibitor: CHOP inhibition in unfolded protein response; CHO-K1 CHOP-promoter luciferase, tunicamycin-induced, 15-18 h; inhibition, % at 10 µM; hit rate 3.8% among 220,000;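 active = compounds that reduced the stress-induced luciferase reporter signal by more than about 70% of percent inhibition, limit read from the data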;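 also: 0% = tunicamycin plus vehicle and 100% = wells without tunicamycin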
UPR XBP1 act: adaptive UPR (XBP1) activation; CHO-XBP1 luciferase reporter, IRE1-XBP1 UPR activation, luminescence; percent of tunicamycin response, DMSO as zero; activation, % at 20 µM; hit rate 0.33% among 330,000;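 active = versus positive control, 20 µM dose yields 30% or more activation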;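 also: 100% = tunicamycin at 10 µg/mL and 0% = DMSO only wells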
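Signal: luciferase luminescence; Assay system: CHO-XBP1 luciferase reporter cells; Amount: one thousand reporter cells per well; Dosing: 20 µM single concentration, DMSO 1%; Benchmarks: high control tunicamycin 10 µg/mL final, low control DMSO vehicle only; Schedule: 6 h compound exposure at 37 °C, 5% CO2; Evaluation: percent activation relative to tunicamycin reference.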
UPR CHOP act: activators of apoptotic arm of unfolded protein response (CHOP); CHO-CHOP luciferase reporter, UPR activation, luminescence; percent of tunicamycin response over DMSO baseline; activation, % at 10 µM; hit rate 0.34% among 330,000;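 active = at 10 µM dose, activation of 40% or more, normalized to positive control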;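 also: 100% = tunicamycin at 10 µg/mL and 0% = DMSO alone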
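assay system = CHO CHOP reporter cells | amount = 500 CHO-CHOP cells per well | buffer or medium = F12 with 10% FBS | incubation = 16-18 h cell attachment, then 6 h compound exposure, 37 °C | detection = luminescence read with Steady-Glo | read-out = percent activation relative to tunicamycin control | controls = tunicamycin high control, DMSO low control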
p97 inhibitor: inhibitors of human p97 ATPase; inhibition, % at 8 µM; recombinant p97 ATPase, Kinase-Glo ATP luminescence, 3 h; hit rate 0.42% among 220,000; AID 1481; in the data active = inhibition above about 15%;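 also: 0% = DMSO vehicle and 100% = wells lacking enzyme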
Target sequence (P55072 whole entry, looked up): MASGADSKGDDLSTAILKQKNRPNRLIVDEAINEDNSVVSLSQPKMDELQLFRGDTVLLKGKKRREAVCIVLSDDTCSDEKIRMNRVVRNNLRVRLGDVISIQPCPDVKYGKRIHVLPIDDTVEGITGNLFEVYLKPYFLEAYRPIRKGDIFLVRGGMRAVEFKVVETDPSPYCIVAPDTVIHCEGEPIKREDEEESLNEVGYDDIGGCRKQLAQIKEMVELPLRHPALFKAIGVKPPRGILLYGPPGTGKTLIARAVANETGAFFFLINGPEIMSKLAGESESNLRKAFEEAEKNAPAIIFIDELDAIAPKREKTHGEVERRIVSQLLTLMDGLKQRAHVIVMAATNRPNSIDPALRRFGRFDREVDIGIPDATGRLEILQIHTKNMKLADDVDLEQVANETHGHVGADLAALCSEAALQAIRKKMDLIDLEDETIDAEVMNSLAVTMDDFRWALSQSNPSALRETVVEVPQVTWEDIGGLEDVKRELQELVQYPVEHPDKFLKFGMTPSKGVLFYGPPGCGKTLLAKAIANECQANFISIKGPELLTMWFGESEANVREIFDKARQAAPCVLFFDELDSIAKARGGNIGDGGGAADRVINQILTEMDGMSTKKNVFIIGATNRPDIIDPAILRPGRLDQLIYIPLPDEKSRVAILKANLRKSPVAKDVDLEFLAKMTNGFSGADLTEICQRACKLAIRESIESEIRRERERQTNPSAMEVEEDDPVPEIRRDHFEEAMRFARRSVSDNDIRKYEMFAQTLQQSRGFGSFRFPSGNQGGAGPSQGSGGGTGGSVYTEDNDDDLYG
An asterisk follows results filed as active; . = no result given. Hits are enriched below; roughly 4.5% of the tested compounds scored in any of these assays.

SMILES	HCV NS3 hel inh	M18AAP inhibitor	CHOP inhibitor	UPR XBP1 act	UPR CHOP act	p97 inhibitor
C=CCn1c(=NC(=O)c2ccc(S(=O)(=O)N3CCc4ccccc4C3)cc2)sc2cc(S(N)(=O)=O)ccc21	-2.7	2.6	76.6*	-1.8	2.6	8.8
Cc1ccccc1NC(=O)c1ccc([N+](=O)[O-])o1	-3.7	5.1	66.1	-0.4	1.9	4.2
Cc1ccc(NC(=O)C2CC(O)CN2C(=O)OCc2ccccc2)cc1C (stereo unspecified)	-0.5	0.6	.	-4.2	-0.4	.
Cc1cc(Nc2cccc(F)c2)nc(NCc2ccccc2)n1	-71.2	5.0	71.1*	-4.0	3.2	2.1
O=C(/C=C/c1cccs1)Nc1ccncc1	-20.4	5.1	18.1	-1.9	1.7	0.6
CCC1(CC)NC(=O)N(CC(=O)OC(C)C(=O)Nc2ccc(NC(C)=O)cc2)C1=O (stereo unspecified)	.	.	.	11.8	0.8	.
O=C(Cc1ccccc1)N/N=C/c1ccc(S(=O)(=O)O)o1	-17.5	2.1	-7.3	-0.2	1.5	9.4
CCCN1CCN(C(=O)C2CCCN(c3ncnc4c3nc3n4CCCCC3)C2)CC1 (stereo unspecified)	31.7	11.3	.	-4.1	0.4	.
CCN(CC)C(=O)Cn1c(=O)n(CCCC(=O)NCc2ccccc2)c(=O)c2sccc21	1.5	2.3	-21.8	-0.7	1.9	4.2
Cc1cccc(N2CCN(C(c3cccs3)c3nnnn3C(C)(C)C)CC2)c1C (stereo unspecified)	-0.9	-8.4	77.4*	0.3	10.3	-3.4
CCCNC(=O)COC(=O)c1ccc(OCC(=O)Nc2ccccc2OC)c(OC)c1	-0.1	-4.2	-4.0	5.0	0.7	3.5
CC(C)=NNc1nc(-c2ccc(N3C(=O)CCC3=O)cc2)cs1	9.9	28.2*	-7.4	0.4	4.1	5.4
Cc1ccc(NS(=O)(=O)c2cc([N+](=O)[O-])ccc2NNC(=S)Nc2cccc(Cl)c2)c(C)c1	21.7	31.7*	38.4	.	.	-0.2
Cc1noc(COc2ccccc2OCC(N)=O)n1	.	.	.	-0.8	1.7	.
COc1ccc(-c2nc(C#N)c(NCCc3ccccc3)o2)cc1	-5.7	-4.8	89.6*	1.9	3.3	-0.1
CCCCN(C)C(=O)Cn1ncc2c3ccccc3n(CCC)c2c1=O	-15.6	4.8	.	-4.0	2.6	.
Cn1nc(NC(=O)CC(C)(C)CC(=O)O)c2ccccc21	-14.2	-15.6	9.5	-1.4	-0.3	5.5
C[C@@]12C(=O)Nc3cc(Cl)ccc3C(=O)N1[C@H]1c3cc(Br)ccc3OC[C@@H]1[C@@H]2c1ccccc1	.	.	.	8.2	0.9	.
O=C(Nc1ccc(N2CCCC2)c(S(=O)(=O)Nc2cccc(C(F)(F)F)c2)c1)c1cccs1	-5.8	-4.4	90.3*	-3.1	-1.6	7.1
CCOc1ccccc1N1CCN(C(=O)c2cc[n+]([O-])cc2)CC1	-1.3	2.1	10.3	1.2	-0.9	-2.1
Cc1ccc(CN(C)C(=O)CN2C(=O)NC(c3ccccc3)(c3ccccc3)C2=O)c(C)c1	.	.	.	-3.5	0.8	.
O=C(/C=C/c1ccc(O)c(O)c1)OC(Cc1ccc(O)c(O)c1)C(=O)O (stereo unspecified)	-4.5	88.8*	.	5.4	-0.2	.
Nc1[nH]n2c(=O)c3c(nc2c1N=Nc1ccccc1)CCCC3	0.7	18.5	-85.9	3.1	1.4	0.6
O=C(Nc1ccc(-c2nc3ccccc3o2)c(O)c1)c1cc(-n2cnnc2)ccc1Cl	12.9	0.8	92.2*	12.8	6.7	-3.8
C=CC[C@]12CC=CC(=O)[C@@]1(O)O[C@H](c1ccc(OC)c(OC)c1)[C@H]2C	.	.	.	-0.8	7.7	.
SMILES	HCV NS3 hel inh	M18AAP inhibitor	CHOP inhibitor	UPR XBP1 act	UPR CHOP act	p97 inhibitor
CC(C)(C)C1CCc2onc(C(=O)Nc3cnn(Cc4ccc(F)cc4)c3)c2C1 (stereo unspecified)	10.6	9.4	86.2*	4.2	3.4	7.6
CCOC(=O)c1c(-c2cccs2)csc1NC(=O)CN1CCOCC1	-3.2	0.7	71.6*	1.9	-1.3	-5.7
COCCCNC(=S)Nc1ccc(C)cc1	5.8	0.8	1.3	-0.1	2.2	5.2
CC1=C(C(=O)OC(C)C)C(c2cccc(F)c2)N2C(=O)C(C)SC2=N1 (stereo unspecified)	3.9	-2.7	73.9*	-3.9	-3.2	-2.8
Cc1cc(C)cc(Oc2nc(C(F)(F)F)nc3ccccc23)c1	8.2	-9.3	72.4*	-0.6	0.3	-6.5
Nc1nc(Nc2ccccc2)nc(NCc2ccco2)c1[N+](=O)[O-]	-95.6	3.9	85.9*	4.3	1.6	0.3
Cc1cc(C2(c3ccc(O)c(C)c3)OC(=O)c3ccccc32)ccc1O	-11.9	-4.1	-5.3	0.3	0.1	3.6
CCOC(=O)c1ccc(/C=C2/C=C(c3ccccc3)N(c3ccc(Cl)c(C(=O)O)c3)C2=O)cc1	13.8	-2.5	-65.5	-5.0	-0.8	-1.6
Cc1ccc(-n2nc(C)c3c(C)c(CCC(=O)NCc4ccco4)c(C)nc32)cc1	.	.	70.2*	-3.4	-0.7	.
O=C(CSc1nnc(Cc2csc(Nc3cccc(Cl)c3)n2)o1)N1CCc2ccccc21	21.9	-4.0	89.4*	-1.2	-2.4	-3.4
COc1cccc(/C=C/C(=O)N2CCN(S(=O)(=O)c3ccccc3)CC2)c1OC	-2.1	1.8	-0.1	-3.0	0.5	0.8
COc1ccc(Nc2cc(C)nc(N3CCN(C(=O)c4ccc5c(c4)OCO5)CC3)n2)cc1	.	.	.	4.2	2.5	.
CCCn1c(C(=O)OC)cc2c1ccn2-c1ccc(F)cc1	-8.5	-1.4	71.0*	2.6	2.8	0.5
COC(=O)c1cc2c(ccn2-c2ccc(F)cc2)n1CC(C)C	-2.4	4.0	23.4	4.5	-0.4	0.0
CC1=C(C(=O)OCC(C)C)C(c2cccc(F)c2)N2C(=O)C(C)SC2=N1 (stereo unspecified)	7.8	-14.8	78.2*	-4.7	-3.0	-0.5
CCCn1c(=O)c(C(=O)NCCc2ccc(Cl)cc2)c(O)c2ccccc21	3.2	-1.2	.	-5.1	2.1	.
Cc1ccc(NC(=O)Nc2nc(-c3ccc(C)s3)cs2)cc1	18.3	28.1*	86.3*	4.9	2.7	4.6
Cc1cccc(C(C)C)c1NC(=O)COC(=O)c1cccc(S(=O)(=O)N2CCc3ccccc3C2)c1	6.9	3.0	85.3*	-1.1	-0.2	0.2
O=S(=O)(Nc1ccccc1)c1ccc(F)cc1	1.2	3.0	-15.1	0.9	1.2	5.1
COc1ccccc1C(=O)N(Cc1nc(-c2ccc(Cl)cc2)no1)C(C)C	1.4	-1.5	74.5*	-2.9	-1.8	-11.6
CCOC(=O)c1c(NS(C)(=O)=O)sc2c1CCC(C)C2 (stereo unspecified)	7.7	-1.6	0.2	-2.8	-1.2	0.9
